Assay results taken from ChEMBL document CHEMBL4251751 (J Med Chem, 2018).
≈ marks a conversion by molar mass, not a printed value. One block for each compound: values may come before it. Calls of active or inactive are those of the source. The rule behind the calls is not given here.

Legend:
[1] = Elimination half life in C57BL/6JRj mouse at 10 mg/kg, po by LC-MS/MS analysis; assay type: ADME, organism-based; details: in vivo, read-out: beta t1/2 (converted)
Method in brief: (§1)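 Four healthy wild-type male C57Bl6/J mice received a single oral dose of 10 mg/kg. Plasma concentrations were followed over time to give uptake, bioavailability and terminal half-life. Results are mean±SEM, n=4.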

[2] = system: Mus musculus; test: Time at which plasma concentration stays above in-vitro EC50 for partial agonist activity at PPARgamma in C57BL/6JRj mouse at 10 mg/kg, po by LC-MS/MS analysis; assay type: organism-based; details: in vivo; method in brief: as §1
[3] = Metabolic stability in Sprague-Dawley rat liver microsomes assessed as compound remaining at 10 uM in presence of NADPH regenerating system after 4 hrs by HPLC analysis; assay type: ADME, microsome; details: read-out: Stability
[4] = molecular target: T1, Peroxisome proliferator-activated receptor gamma (Mus musculus, UniProt P37238); test: Agonist activity at PPARgamma in mouse 3T3-L1 cells assessed as induction of adipocyte differentiation at 0.3 to 3 uM after 15 days by Oil Red O staining-based assay; assay type: cell-based; details: 3t3-l1, 360 h
T1 sequence (P37238 whole entry): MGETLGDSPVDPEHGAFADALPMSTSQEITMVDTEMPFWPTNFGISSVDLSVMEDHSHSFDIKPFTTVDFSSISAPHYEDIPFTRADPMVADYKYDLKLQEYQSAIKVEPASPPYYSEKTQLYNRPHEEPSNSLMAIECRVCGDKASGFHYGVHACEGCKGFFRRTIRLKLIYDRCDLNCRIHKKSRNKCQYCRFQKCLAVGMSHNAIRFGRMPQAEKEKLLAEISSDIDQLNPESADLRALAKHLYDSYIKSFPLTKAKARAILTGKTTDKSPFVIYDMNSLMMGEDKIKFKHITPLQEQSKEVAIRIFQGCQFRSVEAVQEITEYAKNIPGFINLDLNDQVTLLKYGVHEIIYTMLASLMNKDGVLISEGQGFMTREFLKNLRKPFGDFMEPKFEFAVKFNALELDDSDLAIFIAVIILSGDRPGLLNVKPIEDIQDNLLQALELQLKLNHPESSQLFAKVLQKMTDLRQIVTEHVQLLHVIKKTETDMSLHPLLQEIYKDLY

[5] = system: Mus musculus; test: Activation of PPARgamma in C57BL/6JRj mouse assessed as up-regulation of CD36 expression at 10 mg/kg, po administered as single dose measured at 8 hrs post dose relative to untreated control; assay type: functional, organism-based
Method in brief: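 Healthy wild-type male C57BL6/J mice were dosed orally at 10 mg/kg or with vehicle. Hepatic transcription of the PPARγ target gene CD36 was assessed in liver against vehicle-treated animals. Mean±SEM, n(vehicle)=2, n(treated)=4.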

[6] = system: HepG2; test: Cytotoxicity against human HepG2 cells at 1 to 100 uM after 48 hrs by WST assay; assay type: cell-based; details: hepg2, 48 h
[7] = system: Mus musculus; test: Drug uptake in C57BL/6JRj mouse at 10 mg/kg, po by LC-MS/MS analysis; assay type: ADME, organism-based; details: in vivo; method in brief: as §1
[8] = system: Mus musculus; test: Anti-inflammatory activity in zymosan-induced paw edema C57BL/6N mouse model assessed as reduction in paw edema at 10 mg/kg, po via gavage pretreated for 30 mins followed by zymosan injection and measured after 24 hrs post zymosan injection by plethysmometry; assay type: functional, organism-based
Method in brief: (§2)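 Zymosan was injected intraplantar into one hindpaw of C57BL/6N mice. Test compound or vehicle was given orally at 10 mg/kg 30 min beforehand. Paw edema was measured by plethysmometry at 8 h and 24 h after zymosan, with the contralateral hindpaw as a control.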

[9] = molecular target: T2, Nuclear receptor subfamily 1 group I member 3 (Homo sapiens, UniProt Q14994); test: Agonist activity at human CAR LBD expressed HEK293T cells at 10 uM after 12 to 14 hrs by dual-glo luciferase reporter gene assay; assay type: ADME
T2 sequence (Q14994 whole entry): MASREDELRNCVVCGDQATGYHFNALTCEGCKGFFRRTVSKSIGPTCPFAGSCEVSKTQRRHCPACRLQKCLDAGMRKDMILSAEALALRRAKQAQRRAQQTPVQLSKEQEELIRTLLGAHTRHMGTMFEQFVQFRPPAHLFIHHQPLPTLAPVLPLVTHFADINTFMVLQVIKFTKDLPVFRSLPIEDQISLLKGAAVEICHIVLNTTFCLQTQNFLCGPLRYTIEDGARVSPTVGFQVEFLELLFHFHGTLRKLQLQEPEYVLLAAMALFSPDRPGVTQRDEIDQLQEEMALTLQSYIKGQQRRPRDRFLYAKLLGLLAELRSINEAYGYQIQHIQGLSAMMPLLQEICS

[10] = Aqueous solubility of the compound at 5 mg after 24 hrs by HPLC analysis; assay type: physicochemical; details: water
[11] = molecular target: T3, Peroxisome proliferator-activated receptor gamma (Mus musculus) (UniProt P37238); test: Agonist activity at PPARgamma in mouse 3T3-L1 cells assessed as increase in CPT1A mRNA expression at 1 uM after 15 days by quantitative real-time PCR method; assay type: cell-based
T3 sequence (whole entry): T1 sequence (P37238 whole entry)

[12] = molecular target: T1, Peroxisome proliferator-activated receptor gamma; test: Agonist activity at PPARgamma in mouse 3T3-L1 cells assessed as increase in CD36 mRNA expression at 1 uM after 15 days by quantitative real-time PCR method; assay type: cell-based; details: 3t3-l1, 360 h
[13] = system: Mus musculus; test: Time at which plasma concentration stays above in-vitro pA2 for CysLT1 in C57BL/6JRj mouse at 10 mg/kg, po by LC-MS/MS analysis; assay type: ADME, organism-based; details: in vivo; method in brief: as §1
[14] = system: Mus musculus; test: Time at which plasma concentration stays above in-vitro IC50 for sEH in C57BL/6JRj mouse at 10 mg/kg, po by LC-MS/MS analysis; assay type: ADME, organism-based; details: in vivo; method in brief: as §1
[15] = system: Mus musculus; test: Anti-inflammatory activity in zymosan-induced paw edema C57BL/6N mouse model assessed as reduction in paw edema at 10 mg/kg, po via gavage pretreated for 30 mins followed by zymosan injection and measured after 8 hrs post zymosan injection by plethysmometry; assay type: functional, organism-based; method in brief: as §2
[16] = molecular target: T4, Cysteinyl leukotriene receptor 1 (Homo sapiens, UniProt Q9Y271); test: Antagonist potency at human CysLT1R expressed in African green monkey COS7 cells assessed as inhibition of LTD4-induced Ca2+ levels after 60 mins by fura-2/AM-fluorescence based spectrofluorimetry; assay type: functional, cell-based; details: read-out: pA2 (converted)
T4 sequence (Q9Y271 whole entry): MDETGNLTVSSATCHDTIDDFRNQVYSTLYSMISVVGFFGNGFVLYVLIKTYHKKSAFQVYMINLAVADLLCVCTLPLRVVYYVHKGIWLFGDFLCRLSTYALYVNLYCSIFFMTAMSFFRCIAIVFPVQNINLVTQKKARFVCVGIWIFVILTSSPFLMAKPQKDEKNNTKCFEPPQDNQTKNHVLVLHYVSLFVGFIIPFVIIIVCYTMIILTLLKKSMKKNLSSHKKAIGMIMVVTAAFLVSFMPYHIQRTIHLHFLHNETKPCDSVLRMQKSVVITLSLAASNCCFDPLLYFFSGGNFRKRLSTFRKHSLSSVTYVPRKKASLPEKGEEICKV

[17] = Lipophilicity, log D of the compound at 30 uM at pH 7.4 by HPLC method; assay type: physicochemical; details: buffer
[18] = molecular target: T5, Bifunctional epoxide hydrolase 2 (Homo sapiens, UniProt P34913); test: Inhibition of recombinant human sEH using PHOME as substrate preincubated for 30 mins followed by substrate addition and measured after 30 mins by spectrofluorimetry
T5 sequence (P34913 whole entry): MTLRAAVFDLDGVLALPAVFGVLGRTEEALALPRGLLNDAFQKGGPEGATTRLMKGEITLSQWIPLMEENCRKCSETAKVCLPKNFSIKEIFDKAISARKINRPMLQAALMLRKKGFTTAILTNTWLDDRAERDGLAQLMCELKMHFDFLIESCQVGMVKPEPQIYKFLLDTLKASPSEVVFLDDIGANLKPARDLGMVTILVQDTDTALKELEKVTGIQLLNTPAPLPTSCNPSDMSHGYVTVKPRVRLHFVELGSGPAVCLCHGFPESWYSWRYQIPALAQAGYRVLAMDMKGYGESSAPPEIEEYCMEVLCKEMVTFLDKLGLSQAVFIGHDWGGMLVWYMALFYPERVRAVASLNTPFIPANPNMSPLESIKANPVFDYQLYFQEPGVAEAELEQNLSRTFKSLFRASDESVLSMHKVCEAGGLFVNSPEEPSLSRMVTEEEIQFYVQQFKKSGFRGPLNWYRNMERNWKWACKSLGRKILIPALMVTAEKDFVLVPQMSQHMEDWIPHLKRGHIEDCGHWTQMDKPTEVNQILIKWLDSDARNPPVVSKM

[19] = molecular target: T6, Peroxisome proliferator-activated receptor gamma (Homo sapiens, UniProt P37231); test: Partial agonist activity at human PPARgamma LBD expressed HEK293T cells after 12 to 14 hrs by dual-glo luciferase reporter gene assay
T6 sequence (P37231 whole entry): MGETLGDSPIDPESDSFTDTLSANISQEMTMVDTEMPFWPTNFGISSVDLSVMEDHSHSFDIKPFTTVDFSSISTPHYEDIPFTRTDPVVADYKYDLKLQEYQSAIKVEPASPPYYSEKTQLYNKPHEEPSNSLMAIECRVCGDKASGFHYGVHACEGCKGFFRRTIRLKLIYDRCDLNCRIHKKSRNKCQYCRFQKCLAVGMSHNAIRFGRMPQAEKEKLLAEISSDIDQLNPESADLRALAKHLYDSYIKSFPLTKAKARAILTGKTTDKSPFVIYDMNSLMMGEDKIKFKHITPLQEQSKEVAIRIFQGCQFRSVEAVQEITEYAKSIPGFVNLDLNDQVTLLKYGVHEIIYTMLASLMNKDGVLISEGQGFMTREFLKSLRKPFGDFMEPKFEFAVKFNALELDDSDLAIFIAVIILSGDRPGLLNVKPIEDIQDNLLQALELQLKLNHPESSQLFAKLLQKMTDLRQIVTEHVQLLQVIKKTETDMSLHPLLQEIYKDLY

half-life [1]: 1.9 h
Time [2]: 4 h
remaining at 4 h, 10 µM [3]: 65%
Drug uptake [7]: Active
Activity [9]: Not Active
solubility at 24 h [10]: 2.1 µg/mL (≈ 3.65 µM)
Activity [11]: inactive
Time [13]: 8 h
Time [14]: 8 h
Kb [16]: 2 nM
logD at 30 µM [17]: 1.7
Structure (SMILES): COc1cc(C(=O)NS(=O)(=O)c2ccccc2)ccc1Cc1cn(C)c2ccc(NC(=O)NC3CCCCC3)cc12
Activity [4]: Not Active
Activity [5]: Active
Activity [6]: Non-Toxic
Activity [8]: Active
Activity [12]: Not Active
Activity [15]: inactive

IC50 [18]: 1490 nM
Kb [16]: 5.01 nM
EC50 [19]: 350 nM
Structure (SMILES): COc1cc(C(=O)NS(=O)(=O)c2cccc(C(F)(F)F)c2)ccc1Cc1cn(C)c2ccc(NC(=O)NC3CCCCC3)cc12

IC50 [18]: 7000 nM
Kb [16]: 0.1 nM
EC50 [19]: 140 nM
Structure (SMILES): COc1cc(C(=O)NS(=O)(=O)c2cccc(Cl)c2)ccc1Cc1cn(C)c2ccc(NC(=O)OC3CCCC3)cc12

IC50 [18]: 680 nM
Kb [16]: 1.26 nM
EC50 [19]: 370 nM
Structure (SMILES): COc1cc(C(=O)NS(=O)(=O)c2cccc(Cl)c2)ccc1Cc1cn(C)c2ccc(NC(=O)NC3CCCCC3)cc12

IC50 [18]: 2500 nM
Kb [16]: 0.0794 nM
EC50 [19]: 230 nM
Structure (SMILES): COc1cc(C(=O)NS(=O)(=O)c2ccccc2)ccc1Cc1cn(C)c2ccc(NC(=O)OC3CCCC3)cc12
